The values that follow come from PubChem BioAssay AID871 (The Scripps Research Institute Molecular Screening Center, 2007).

Hit rate of the full screen: of about 190,000 compounds, about 1,800 (0.95%) were called active. Only a selection was taken, and actives are over-represented in it overall. Unmarked numbers belong to inactive results.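 The calls were made as follows: active = activation above the screen-wide mean of compound activation plus 3 SD (cut at about 130% in these data); inactive = the rest.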

A short description of this experiment: IL-6 driven STAT3 reporter potentiators, primary screen, U3A cells, luciferase, luminescence, MLSCN library (AID 871).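 Also: 0% = background luminescence of wells with medium and substrate only.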 As to conditions: IL-6 STAT3-luciferase reporter, at 5.6 µM, hits give high values, 100% = signal with IL-6 EC80 alone. An outline of the steps:
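Test system: human U3A cells carrying STAT3-luciferase construct; control set: IL-6-only wells as 100% reference; timing: compound pre-incubation 1 h before IL-6, then 6 h stimulation at 37 °C; also added: IL-6 stimulus at 33 ng/mL final; evaluation: % activation versus median of IL-6-stimulated wells; detection: reporter luminescence signal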
For orientation: In a reporter assay the amount or activity of a reporter protein is the signal.
In the case of `Cc1cccc(N2CCN(c3ccc(NC(=O)/C=C\C(=O)O)cc3)CC2)c1`, the activation (% of control) is 100%.

Consider `COC(=O)C(C)N=Cc1ccccc1` (stereo not drawn), for which the activation (% of control) was 102%. To `C=CCn1c(-c2sc(-c3ccccc3)nc2C)n[nH]c1=S` belongs 94.6%; to `Cc1c(-c2ccccc2)n[nH]c1C(=O)N=Nc1c(O)[nH]c2ccccc12`, 84.5%; to `O=C(Nc1nnc(SCc2ccccc2Cl)s1)c1cccc([N+](=O)[O-])c1`, 109%.

For the molecule `O=C(O)CSCc1nc2ccccc2s1`, the activation (% of control) is 144% (active). In the case of `N#Cc1ccc(C(=O)Nc2cccc3cccnc23)c(F)c1`, the activation (% of control) is 87.4%. Regarding `O=C(NNC1=C(C(=O)C(F)(F)F)CCC1)c1ccncc1`, the activation (% of control) is 95.6%. Consider `CCCC(C)C(=O)OCC(=O)Nc1c(Br)cc(C)cc1Br` (stereo not drawn), for which the activation (% of control) is 102%.

For `CCOP(=O)(OCC)C(Nc1ccc([N+](=O)[O-])cc1)c1ccc(Cl)cc1` (stereo not drawn), the activation (% of control) is 109%.

As to `COc1ccc(NC(=O)C(Br)C(C)C)cc1` (stereo not drawn), the activation (% of control) was 101%.

For the molecule `CC(=O)c1c(C)[nH]c(C(=O)Nc2cc(S(=O)(=O)N(C)C)ccc2C)c1C`, the activation (% of control) was 90.9%. Consider `CCOC(=O)CNC(=O)/C=C/c1c(Cl)cccc1Cl`, for which the activation (% of control) is 86.6%. As for `COC(=O)c1[nH]c2cccc(C)c2c1NC(=O)CN1CCCc2ccccc21`, the activation (% of control) is 140% (active). Consider `c1ccc(C2c3[nH]c4ccccc4c3CCN2Cc2cccn2-c2cccnc2)nc1` (stereo not drawn), for which the activation (% of control) was 94%.

As to `CC(=O)Nc1ccc(S(=O)(=O)N2CCN(c3ccc([N+](=O)[O-])c(NCCN4CCOCC4)c3)CC2)cc1`, the activation (% of control) was 104%.

Turning to `COCCCNc1nc2c(-c3cccc(C(F)(F)F)c3)nnn2c2ccccc12`, the activation (% of control) was 147% (active).

Turning to `NC(=O)c1ccc(NC(=O)COC(=O)C(Cc2ccccc2)NC(=O)c2ccccc2)cc1` (stereo not drawn), the activation (% of control) was 92.8%.

As to `Cc1nc(C)c(C(=O)Nc2cccc(C)c2C)o1`, the activation (% of control) is 105%. The result for `Cc1ccc(/C=N/NC(=O)COc2ccccc2-c2ccccc2)cc1` reads 148% (active).

With `CC12CN(NC(=O)c3ccc(Cl)cc3)C3(C#N)CC1CCC23C` (stereo not drawn), the activation (% of control) is 104%. With `CCOC(=O)N1CCN(Cc2nc3ccc([N+](=O)[O-])cc3c(=O)n2-c2cccc(OC)c2)CC1`, the activation (% of control) was 83.3%. In the case of `NNc1nc2c(Cl)cccc2s1`, the activation (% of control) is 134% (active). For `COc1ccccc1-c1nnc(SCC(=O)N2CC(C)CC(C)C2)o1` (stereo not drawn), the activation (% of control) is 138% (active). In the case of `COc1ccc(-c2cc(C(=O)NCc3ccco3)no2)cc1OC`, the activation (% of control) is 101%. With `O=C(C1=C(O)C(=O)N(Cc2ccccc2)C1c1cccnc1)c1ccco1` (stereo not drawn), the activation (% of control) is 100%.

For the molecule `COc1cccc(C(=O)Oc2cc(C)[nH]c(=O)c2[N+](=O)[O-])c1`, the activation (% of control) is 101%.

As to `CC(=O)C1=C(C)NC2=C(C(=O)CC(C)(C)C2)C1C` (stereo not drawn), the activation (% of control) is 97%. Regarding `CCOC(=O)c1c(-c2cccc(C)c2)csc1NC(=O)c1c(-c2ccccc2)noc1C`, the activation (% of control) was 137% (active). Take `Cc1cc2oc(C(=O)Nc3c(C)n(C)n(-c4ccccc4)c3=O)c(C)c2cc1Cl`: the activation (% of control) was 96.5%. Take `CCNC(=O)COC(=O)CCNC(=O)c1cccc(C)c1`: the activation (% of control) is 102%. Regarding `CC(C)CCN1C(=O)c2ccc(C(=O)Nc3cccc(S(N)(=O)=O)c3)cc2C1=O`, the activation (% of control) is 93.1%.

`O=Cc1ccc(OCc2cn3ccccc3n2)cc1`: the activation (% of control) was 101%.

On to `O=C(NCC1CCCO1)/C(=C/c1ccc(Cl)cc1)NC(=O)c1ccccc1` (stereo not drawn), for which the activation (% of control) was 88.2%.

Turning to `Cc1ccn(-c2cccc(-n3ccc(C)n3)n2)n1`, the activation (% of control) was 93.6%. The result for `Cc1ccc(S(=O)(=O)Nc2nc3ccccc3nc2N2CCc3ccccc3C2)cc1` reads 147% (active); that for `O=C(NCC1CCN(Cc2ccccc2Cl)CC1)Nc1cccc(Cl)c1`, 102%. On to `CCOC(=O)N1CCN(CCC(=O)Nc2cc(OC)ccc2OC)CC1`, for which the activation (% of control) is 111%. As for `Cc1ccc(C(=O)N2CCCC(c3ccccc3)=N2)cc1`, the activation (% of control) was 92.1%.

On to `CCCC(=O)N1CCc2[nH]c3ccccc3c2C1`, for which the activation (% of control) is 99.4%. As for `CC(C)OCCCNC(=S)N1CCC(C(=O)c2ccc3c(c2)OCCO3)CC1`, the activation (% of control) is 102%. Consider `COc1ccc(OC(C)C(=O)NCCc2nc3ccccc3[nH]2)cc1` (stereo not drawn), for which the activation (% of control) was 98.1%. The result for `Cc1cccc(C(=O)Nc2nnc(Cc3c[nH]c4ccccc34)s2)c1` reads 157% (active); that for `N#Cc1ncc(C(F)(F)F)cc1Oc1cccnc1`, 107%; that for `COc1cc(NC(=O)COc2ccccc2Cl)ccc1NC(=O)C(C)C`, 84.8%.

On to `CC(NC(=O)COC(=O)C1CCN(S(=O)(=O)c2ccccc2C(F)(F)F)CC1)c1ccccc1` (stereo not drawn), for which the activation (% of control) was 106%. For `Cc1ccccc1NC(=O)CNc1ccccc1N1CCCCC1`, the activation (% of control) was 101%.

For `Cc1cc(C)cc(OCC(=O)NCc2cc(C)nc3ccccc23)c1`, the activation (% of control) was 92.5%.
